The nature of this data set: Toxicity liver stage against HepG2, at 10uM. It is filed as cell-based. More on the design: test concentration 10 uM, cell line HepG2-A16-CD81EGFP. As to conditions: human, HepG2-A16-CD81EGFP cells; read-out: INHIBITION
In short, it runs like this: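 Uninfected HepG2-A16-CD81EGFP cells, 3 × 10^3 per well, 1536-well, plated on prespotted compound at 10 μM final, parasite-free screening media added to match infected plates; puromycin 10 μM positive, DMSO 0.5% negative; run in parallel with 48 h PbLuc assay at 37 °C, 5% CO2; viability by CellTiter-Glo luminescence, normalized to controls.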

As for `CCS(=O)(=O)NCCN1CCN(C(C#N)c2ccccc2)CC1` (configuration not stated), the cytotoxicity at 10 µM was -4.04%.
The figure for `CC(C)n1cnnc1Cn1c(=O)ccc2ccccc21` is 5.62%.
The result for `CC(c1ccc(Cl)cc1)N1CCN(CCCS(N)(=O)=O)CC1` (configuration not stated) reads -1.44%.
Consider `CS(=O)(=O)N1CCN(C(=O)Cn2ccc3c(Cl)cccc32)CC1`, for which the cytotoxicity at 10 µM stood at 20.6%.
As to `CC(NC(=O)Nc1ccc(F)c(F)c1)c1nc[nH]n1` (configuration not stated), the cytotoxicity at 10 µM came to 0.185%.
The result for `CC1CN(C(=O)NCCc2nc(C(C)C)no2)CCO1` (configuration not stated) reads -0.745%; that for `O=C(CN1CCOC(Cn2cccn2)C1)Nc1nccs1` (configuration not stated), 3.64%; that for `Cc1nc(C2CCCN(C(=O)c3ccc(OCC4CC4)cc3)C2)no1` (configuration not stated), -7.69%.
The result for `CCNC(=O)CN(CC)C(=O)c1csc(Cc2ccccc2F)n1` reads 7.6%; that for `CCOCC(=O)N1CC[C@H]2OCC[C@@]2(COc2ncccc2F)C1`, -152%.
The result for `N#Cc1cc2c(=O)n(CC(O)C(F)(F)F)ccc2[nH]c1=O` (configuration not stated) reads -1.99%; that for `CN1CCN(c2ccc(F)cc2NC(=O)NCc2ccon2)CC1`, -6.84%.
Regarding `CNC(=O)[C@H]1C[C@@H]2CN(Cc3cccnc3OC)C[C@@H]2N1C(C)=O`, the cytotoxicity at 10 µM was 1.2%.
As to `O=C(C1CCOCC1)N1C[C@@H]2OCCN(CCN3CCCC3)[C@@H]2C1`, the cytotoxicity at 10 µM was -3.83%.
The result for `Cn1cc(Br)c(=O)c(NS(=O)(=O)c2ccc3c(c2)CCC3)c1` reads -3.47%; that for `NC(=O)c1cc(C2CCCN(C(=O)CCc3cccs3)C2)n[nH]1` (configuration not stated), 2.33%.
Consider `Oc1ccc(Cl)cc1CNCc1ccccc1Cl`, for which the cytotoxicity at 10 µM was -0.0124%.
The figure for `CC(c1ccon1)N(C)C(=O)C1CCN(C(=O)C2CC2)CC1` (configuration not stated) is -2.71%; for `Cc1nc(C2CCCNC2)cc(N(C)CCc2cn[nH]c2)n1` (configuration not stated) it is -9.91%; for `CCc1c(O)n(C(C)CC)c(SCC(=O)c2ccccc2)nc1=O` (configuration not stated) it is -2.11%.
The figure for `CCCN1CCN(C(=O)c2cnn(-c3ccccc3F)c2)CC1` is 0.313%; for `O=C1COC2(CCN(Cc3ccco3)CC2)CN1CCn1cccn1` it is 10.2%.
The result for `Cc1nc(C)n(CCNC2CCN(c3ncnc4c(C)csc34)CC2)n1` reads 4.35%; that for `Cc1ccc(CC(=O)Nc2cc(C(C)C)n[nH]2)cn1`, -1.71%; that for `O=C(CCCNC(=O)C1CC1)Nc1cnn(-c2ccccc2Cl)c1`, -12.3%.
With `CCCC1(CO)CCCN(Cc2ncccn2)C1` (configuration not stated), the cytotoxicity at 10 µM was -1.89%.
The figure for `CCN(Cc1ccc2c(c1)OCO2)C(=O)NC(C)Cn1cccn1` (configuration not stated) is -2.5%.
The result for `Cc1nc2ccc(-n3ncnc3[C@@H]3CCCN3S(C)(=O)=O)cc2s1` reads -11.5%; that for `CNC(=O)CN1CCOCC2(CCCN(Cc3ccsc3)C2)C1` (configuration not stated), 2.61%; that for `CCc1c(C)nc2cc(C3CCN(Cc4cccnc4)C3)nn2c1O` (configuration not stated), -25.4%.
The figure for `Cc1cc(F)ccc1S(=O)(=O)NCC(O)c1cccn1C` (configuration not stated) is -5.62%; for `OC(COCc1cccs1)Cn1cc(Br)cn1` (configuration not stated) it is 1.91%.
On to `COC(=O)c1cccc(NCC(=O)NC(N)=O)c1`, for which the cytotoxicity at 10 µM is 6.88%.
The result for `Cc1ccccc1OC1(C(=O)O)CCN(C(=O)CCc2ccco2)CC1` reads 1.5%; that for `CC(C)N1CCC(Nc2ccn(Cc3ccccn3)n2)C1=O` (configuration not stated), -2.43%.
Consider `CC(c1nc(C2CC2)no1)N1CCN(c2ccc(C#N)cn2)CC1` (configuration not stated), for which the cytotoxicity at 10 µM is 1.18%.
The result for `Cc1nn(C)cc1CN1CCCn2nc(CNC(=O)C3CCC3)cc2C1` reads 2.84%; that for `CN1CCCC2(CCN(C(=O)CCn3cncn3)C2)C1=O` (configuration not stated), -11%.
Consider `COc1ccc(C(NC(=O)NCc2nnc3n2CCC3)C2CC2)cc1` (configuration not stated), for which the cytotoxicity at 10 µM stood at 11.7%.
The result for `Cc1nc(COCC2CN(C(=O)N(C)C)Cc3nccn3C2)cs1` (configuration not stated) reads 4.48%; that for `Cc1nn(C)c(C)c1Cc1nc(N(C)C)no1`, 7.06%; that for `CC1CCC(NC(=O)Nc2ccc(CC(=O)N(C)C)cc2)CC1` (configuration not stated), 3.85%.
The figure for `COCc1nc(C(=O)NS(=O)(=O)c2ccc(C)c(C)c2)cs1` is -8%; for `CN(CCN1CCOC1=O)CC(=O)Nc1ccc(Cl)c(C(F)(F)F)c1` it is -46.5%; for `CN(C)C[C@@H]1OC[C@H]2CN(Cc3ccoc3)CC[C@H]21` it is -131%.
The result for `COC(=O)c1ccc(NCc2csc(C)n2)cc1Cl` reads -5.08%; that for `CC(=O)NCCC(Cc1ccccc1)c1ccco1` (configuration not stated), -1.24%; that for `CC(OCC1CC1)C(=O)N1CCCN(Cc2nccn2C)CC1` (configuration not stated), 2.48%.
For the molecule `CC(C)N(C)C(=O)C1CSCN1S(=O)(=O)c1cc(Cl)ccc1Cl` (configuration not stated), the cytotoxicity at 10 µM was -1.57%.
The figure for `COCC(=O)N1CCC2(CC1)CCN(Cc1ccccn1)C2=O` is 1.62%; for `Cc1nn(C2CCS(=O)(=O)C2)c(O)c1CCc1ccccc1` (configuration not stated) it is -50.2%.
The figure for `COCCN1CCO[C@@H]2CN(C(=O)Cc3ccc(F)cc3)CC[C@@H]2C1` is 7.07%; for `COc1ccc(OC)c(Sc2ncccc2C(=O)NCCSC)c1` it is 20.7%.
The result for `Cc1nc2cc(-c3nccn3C)nn2c(N2CCCC(O)C2)c1C` (configuration not stated) reads 2.92%.
For the molecule `Clc1ccccc1C1(c2ccnc(CC3CC3)n2)CCNCC1`, the cytotoxicity at 10 µM was -10.3%.
The figure for `COc1cc(CCC(C)O)c(OC)c2c1OCO2` (configuration not stated) is 6.79%.
The result for `COc1ccc(C(=O)Nc2n[nH]c(C3CCCO3)n2)cc1` (configuration not stated) reads -2.46%.
The result for `CCN(CC)S(=O)(=O)N1CCCC1C(=O)N1CCSCC1` (configuration not stated) reads -4.71%; that for `Cc1ncc(CN2CCC(c3nc4cc(Cl)ccc4o3)CC2)s1`, 51.7%; that for `CN(Cc1ccccc1)C1(C(=O)NC(C)(C)CO)Cc2ccccc2C1`, 0.603%.
On to `CCN(Cc1ccc2c(c1)OCCO2)C(=O)NC(C)Cn1ccnc1` (configuration not stated), for which the cytotoxicity at 10 µM is -2.79%.
The result for `Cc1ccc(-c2ccnc(NCC3(N(C)C)CCOCC3)n2)c(C)n1` reads 13.1%.
The figure for `Cc1ncc2c(n1)CN(CC(=O)N1CCc3sccc3C1)CC2` is 4.68%; for `Cc1ncsc1C(=O)NC1CCN(CC(=O)N(C)c2ccccc2)CC1` it is 1.26%.
The figure for `CC(=O)c1c(C)nn(S(=O)(=O)c2ccc(F)cc2)c1C` is 3.25%; for `CCN(Cc1nc(C2CC2)no1)Cc1ccc(C#N)cc1F` it is 3.82%.
As for `CCN(Cc1nc(COC)no1)C(=O)CCn1c(C)cc2ccccc21`, the cytotoxicity at 10 µM is -0.0679%.
On to `CC(C)(C(=O)N1CCC(CS(N)(=O)=O)CC1)c1ccccc1F`, for which the cytotoxicity at 10 µM is 6.03%.
The figure for `c1cnc(N2CCc3onc(CN4CCOCC4)c3C2)cn1` is 14.1%.
The result for `Cc1cnccc1CCNC(=O)Nc1cnc(N(C)C)nc1` reads 7.75%.
The result for `Cc1cc(C)n(C2CCCN(C(=O)COCC(F)(F)F)C2)n1` (configuration not stated) reads -4.3%; that for `COc1nn(C)c2c1CCCN(S(=O)(=O)c1cccc(C)c1)C2`, -133%.

The values above are taken from ChEMBL document CHEMBL4513216, “Probing the Open Global Health Chemical Diversity Library for Multistage-Active Starting Points for Next-Generation Antimalarials” (ACS Infect Dis, 2020).
